# Measured values reported in ChEMBL document CHEMBL4339192, “De Novo Designed Amphipathic α-Helical Antimicrobial Peptides Incorporating Dab and Dap Residues on the Polar Face To Treat the Gram-Negative Pathogen, Acinetobacter baumannii” (J Med Chem, 2019).
# Where a SMILES comes first, the peptide text is derived from it. [ ]: non-standard residue; d: D form. dOrn = NCCC[C@@H](N)C(=O)O
# Assays:
# Type in all cases: functional
# [1] = system: Acinetobacter baumannii; test: Antibacterial activity against Acinetobacter baumannii 649 measured after 24 hrs by microtiter dilution method; settings: Acinetobacter baumannii, 649, 24 h
# Outline: (§1)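 Broth microdilution in Mueller-Hinton (MH) medium. […] Plates were incubated 24 h at 37 °C. MIC was the lowest peptide concentration that inhibited growth, based on three sets of replicates.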
# [2] = system: Acinetobacter baumannii; test: Antibacterial activity against Acinetobacter baumannii isolate 1001611 measured after 24 hrs by microtiter dilution method; settings: isolate 1001611, 24 h; outline: as §1
# [3] = system: Acinetobacter baumannii; test: Antibacterial activity against Acinetobacter baumannii isolate 1007660 measured after 24 hrs by microtiter dilution method; settings: isolate 1007660, 24 h; outline: as §1
# [4] = system: Acinetobacter baumannii; test: Antibacterial activity against Acinetobacter baumannii isolate 1021371 measured after 24 hrs by microtiter dilution method; settings: isolate 1021371, 24 h; outline: as §1
# [5] = system: Acinetobacter baumannii; test: Antibacterial activity against Acinetobacter baumannii isolate 952654 measured after 24 hrs by microtiter dilution method; settings: isolate 952654, 24 h; outline: as §1
# [6] = system: Acinetobacter baumannii; test: Antibacterial activity against Acinetobacter baumannii isolate 9383370 measured after 24 hrs by microtiter dilution method; settings: isolate 9383370, 24 h; outline: as §1
# [7] = system: Acinetobacter baumannii; test: Antibacterial activity against Acinetobacter baumannii isolate 961997 measured after 24 hrs by microtiter dilution method; settings: isolate 961997, 24 h; outline: as §1
# [8] = system: Acinetobacter baumannii; test: Antibacterial activity against Acinetobacter baumannii isolate 1002956 measured after 24 hrs by microtiter dilution method; settings: isolate 1002956, 24 h; outline: as §1
# [9] = system: Acinetobacter baumannii; test: Antibacterial activity against Acinetobacter baumannii isolate 977751 measured after 24 hrs by microtiter dilution method; settings: isolate 977751, 24 h; outline: as §1
# [10] = system: Acinetobacter baumannii; test: Antibacterial activity against Acinetobacter baumannii isolate 1035166 measured after 24 hrs by microtiter dilution method; settings: isolate 1035166, 24 h; outline: as §1
# [11] = system: Acinetobacter baumannii; test: Antibacterial activity against Acinetobacter baumannii isolate 1010282 measured after 24 hrs by microtiter dilution method; settings: isolate 1010282, 24 h; outline: as §1
# [12] = system: Acinetobacter baumannii; test: Antibacterial activity against Acinetobacter baumannii isolate 1010245 measured after 24 hrs by microtiter dilution method; settings: isolate 1010245, 24 h; outline: as §1
# [13] = system: Acinetobacter baumannii; test: Antibacterial activity against Acinetobacter baumannii isolate 1017395 measured after 24 hrs by microtiter dilution method; settings: isolate 1017395, 24 h; outline: as §1
# [14] = system: Acinetobacter baumannii; test: Antibacterial activity against Acinetobacter baumannii isolate 968886 measured after 24 hrs by microtiter dilution method; settings: isolate 968886, 24 h; outline: as §1
# [15] = system: Acinetobacter baumannii; test: Antibacterial activity against Acinetobacter baumannii isolate 964304 measured after 24 hrs by microtiter dilution method; settings: isolate 964304, 24 h; outline: as §1
# [16] = system: Acinetobacter baumannii; test: Antibacterial activity against Acinetobacter baumannii isolate 963659 measured after 24 hrs by microtiter dilution method; settings: isolate 963659, 24 h; outline: as §1
# [17] = system: Acinetobacter baumannii; test: Antibacterial activity against Acinetobacter baumannii isolate 963618 measured after 24 hrs by microtiter dilution method; settings: isolate 963618, 24 h; outline: as §1
# [18] = system: Acinetobacter baumannii; test: Antibacterial activity against Acinetobacter baumannii isolate 1018887 measured after 24 hrs by microtiter dilution method; settings: isolate 1018887, 24 h; outline: as §1
# [19] = system: Acinetobacter baumannii; test: Antibacterial activity against Acinetobacter baumannii isolate 1035794 measured after 24 hrs by microtiter dilution method; settings: isolate 1035794, 24 h; outline: as §1
# [20] = system: Acinetobacter baumannii; test: Antibacterial activity against Acinetobacter baumannii isolate 981650 measured after 24 hrs by microtiter dilution method; settings: isolate 981650, 24 h; outline: as §1
# [21] = system: Acinetobacter baumannii; test: Antibacterial activity against Acinetobacter baumannii isolate 965463 measured after 24 hrs by microtiter dilution method; settings: isolate 965463, 24 h; outline: as §1
# [22] = system: Acinetobacter baumannii; test: Antibacterial activity against polymyxin B/colistin-resistant Acinetobacter baumannii M89963 measured after 24 hrs by microtiter dilution method; settings: M89963, 24 h; outline: as §1
# [23] = system: Acinetobacter baumannii; test: Antibacterial activity against polymyxin B/colistin-resistant Acinetobacter baumannii M89953 measured after 24 hrs by microtiter dilution method; settings: M89953, 24 h; outline: as §1
# [24] = system: Acinetobacter baumannii; test: Antibacterial activity against polymyxin B/colistin-resistant Acinetobacter baumannii M89952 measured after 24 hrs by microtiter dilution method; settings: M89952, 24 h; outline: as §1
# [25] = system: Acinetobacter baumannii; test: Antibacterial activity against polymyxin B/colistin-resistant Acinetobacter baumannii M89951 measured after 24 hrs by microtiter dilution method; settings: M89951, 24 h; outline: as §1
# [26] = system: Acinetobacter baumannii; test: Antibacterial activity against polymyxin B/colistin-resistant Acinetobacter baumannii M89949 measured after 24 hrs by microtiter dilution method; settings: M89949, 24 h; outline: as §1
# [27] = system: Acinetobacter baumannii; test: Antibacterial activity against polymyxin B/colistin-resistant Acinetobacter baumannii M89941 measured after 24 hrs by microtiter dilution method; settings: M89941, 24 h; outline: as §1
# [28] = system: Acinetobacter baumannii; test: Antibacterial activity against polymyxin B/colistin-resistant Acinetobacter baumannii M89955 measured after 24 hrs by microtiter dilution method; settings: M89955, 24 h; outline: as §1
compound,measurement,setting,value
CC(=O)N[C@H](CCCCN)C(=O)N[C@H](CC(C)C)C(=O)N[C@H](CCCN)C(=O)N[C@H](CO)C(=O)N[C@H](CC(C)C)C(=O)N[C@H](CC(C)C)C(=O)N[C@H](CCCN)C(=O)N[C@@H](C(=O)N[C@H](CC(C)C)C(=O)N[C@H](CO)C(=O)N[C@H](CCCN)C(=O)N[C@H](C)C(=O)N[C@H](C)C(=O)N[C@H](C)C(=O)N[C@H](C)C(=O)N[C@H](C)C(=O)N[C@H](CC(C)C)C(=O)N[C@H](CCCN)C(=O)N[C@@H](C(=O)N[C@H](CC(C)C)C(=O)N[C@H](CC(C)C)C(=O)N[C@H](CCCN)C(=O)N[C@H](C)C(=O)N[C@H](CC(C)C)C(=O)N[C@H](CO)C(=O)N[C@H](CCCN)C(N)=O)[C@H](C)O)[C@H](C)O (Ac-[dK][dL][dOrn][dS][dL][dL][dOrn][dT][dL][dS][dOrn][dA][dA][dA][dA][dA][dL][dOrn][dT][dL][dL][dOrn][dA][dL][dS][dOrn]-NH2),MIC,[1],1.5 µM
same,MIC,[2],1.5 µM
same,MIC,[3],1.5 µM
same,MIC,[4],1.5 µM
same,MIC,[5],1.5 µM
same,MIC,[6],3 µM
same,MIC,[7],1.5 µM
same,MIC,[8],1.5 µM
same,MIC,[9],6 µM
same,MIC,[10],1.5 µM
same,MIC,[11],1.5 µM
same,MIC,[12],1.5 µM
same,MIC,[13],3 µM
same,MIC,[14],3 µM
same,MIC,[15],1.5 µM
same,MIC,[16],0.7 µM
same,MIC,[17],1.5 µM
same,MIC,[18],3 µM
same,MIC,[19],3 µM
same,MIC,[20],1.5 µM
same,MIC,[21],3 µM
same,MIC,[22],2.9 µM
same,MIC,[23],1.5 µM
same,MIC,[24],1.5 µM
same,MIC,[25],1.5 µM
same,MIC,[26],2.9 µM
same,MIC,[27],2.9 µM
CC(=O)N[C@H](CCCCN)C(=O)N[C@H](CC(C)C)C(=O)N[C@H](CCCN)C(=O)N[C@H](CO)C(=O)N[C@H](CC(C)C)C(=O)N[C@H](CC(C)C)C(=O)N[C@H](CCCN)C(=O)N[C@@H](C(=O)N[C@H](CC(C)C)C(=O)N[C@H](CO)C(=O)N[C@H](CCCN)C(=O)N[C@H](C)C(=O)N[C@H](CCCCN)C(=O)N[C@H](C)C(=O)N[C@H](C)C(=O)N[C@H](CCCCN)C(=O)N[C@H](CC(C)C)C(=O)N[C@H](CCCN)C(=O)N[C@@H](C(=O)N[C@H](CC(C)C)C(=O)N[C@H](CC(C)C)C(=O)N[C@H](CCCN)C(=O)N[C@H](C)C(=O)N[C@H](CC(C)C)C(=O)N[C@H](CO)C(=O)N[C@H](CCCN)C(N)=O)[C@H](C)O)[C@H](C)O (Ac-[dK][dL][dOrn][dS][dL][dL][dOrn][dT][dL][dS][dOrn][dA][dK][dA][dA][dK][dL][dOrn][dT][dL][dL][dOrn][dA][dL][dS][dOrn]-NH2),MIC,[1],0.4 µM
same,MIC,[22],0.4 µM
same,MIC,[28],0.4 µM
same,MIC,[23],0.4 µM
same,MIC,[25],0.7 µM
same,MIC,[26],0.7 µM
same,MIC,[27],0.7 µM
